Data taken from ChEMBL document CHEMBL3271992, “Synthesis of 4-alkyl and 4-(beta-alkylvinyl) derivatives of primaquine as potential antimalarials” (J Med Chem, 1979).
Active and inactive are the calls of the source. The rule behind the calls is not given here.

Columns and labels:
[1] = test system: Mus musculus; assay: Toxicity in mouse infected with Plasmodium berghei assessed as death at 640 mg/kg after 2 to 5 days; assay type: organism-based; design: dose 640 mg/kg; conditions: in vivo
[2] = test system: Plasmodium berghei; assay: Antimalarial activity against blood schizont stage of Plasmodium berghei infected in mouse assessed as mean survival time at 40 mg/kg (reference value: 6.2 +/- 0.5 days); assay type: functional
[3] = test system: Plasmodium berghei; assay: Antimalarial activity against blood schizont stage of Plasmodium berghei infected in mouse assessed as mean survival time at 20 mg/kg (reference value: 6.2 +/- 0.5 days); assay type: functional
[4] = test system: Plasmodium berghei; assay: Antimalarial activity against blood schizont stage of Plasmodium berghei infected in mouse assessed as mean survival time at 80 mg/kg (reference value: 6.2 +/- 0.5 days); assay type: functional
[5] = test system: Mus musculus; assay: Toxicity in mouse infected with Plasmodium berghei assessed as death at 320 mg/kg after 2 to 5 days; assay type: organism-based; design: dose 320 mg/kg; conditions: in vivo
[6] = test system: Plasmodium cynomolgi; assay: Antimalarial activity against Plasmodium cynomolgi infected in rhesus monkey assessed as time duration between end of treatment and relapse at 1 mg/kg administered via stomach tube once daily for 7 days with 2.5 mg of base/kg of chloroquine1; assay type: functional
[7] = test system: Plasmodium cynomolgi; assay: Antimalarial activity against Plasmodium cynomolgi infected in rhesus monkey assessed as time duration between end of treatment and relapse at 0.5 mg/kg administered via stomach tube once daily for 7 days with 2.5 mg of base/kg of chloroquine1; assay type: functional
[8] = test system: Plasmodium cynomolgi; assay: Antimalarial activity against Plasmodium cynomolgi infected in rhesus monkey assessed as infection cure at 0.5 mg/kg administered via stomach tube once daily for 7 days with 2.5 mg of base/kg of chloroquine; assay type: functional, organism-based; design: dose 0.5 mg/kg
[9] = test system: Plasmodium cynomolgi; assay: Antimalarial activity against Plasmodium cynomolgi infected in rhesus monkey assessed as infection cure at 0.25 mg/kg administered via stomach tube once daily for 7 days with 2.5 mg of base/kg of chloroquine; assay type: functional, organism-based; design: dose 0.25 mg/kg
[10] = test system: Leishmania donovani; assay: Antileishmanial activity against Leishmania donovani infected in hamster; assay type: functional, organism-based
[11] = test system: Plasmodium cynomolgi; assay: Antimalarial activity against Plasmodium cynomolgi infected in rhesus monkey assessed as infection cure at 1 mg/kg administered via stomach tube once daily for 7 days with 2.5 mg of base/kg of chloroquine; assay type: functional, organism-based; design: dose 1 mg/kg
[12] = test system: Plasmodium cynomolgi; assay: Antimalarial activity against Plasmodium cynomolgi infected in rhesus monkey assessed as time duration between end of treatment and relapse at 0.25 mg/kg administered via stomach tube once daily for 7 days with 2.5 mg of base/kg of chloroquine1; assay type: functional, organism-based; design: dose 0.25 mg/kg
[13] = test system: Plasmodium berghei yoelii; assay: Antimalarial activity against sporozoite stage of Plasmodium berghei yoelii infected in mouse assessed as survival at 2.5 mg/kg, po after 30 days; assay type: functional, organism-based; design: dose 2.5 mg/kg
Outline: (§1)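 Mice infected with P. berghei yoelii (sporozoite challenge) were dosed on the day of challenge, in groups of five, either orally or subcutaneously at several dose levels. Compound was dissolved or suspended in 0.5% hydroxyethylcellulose–0.1% Tween 80. Prophylactic activity was read as survival of treated mice to 30 days, reported as cures per number treated, with toxic deaths noted.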

[14] = test system: Plasmodium berghei; assay: Antimalarial activity against blood schizont stage of Plasmodium berghei infected in mouse assessed as mean survival time at 160 mg/kg (reference value: 6.2 +/- 0.5 days); assay type: functional
[15] = test system: Plasmodium berghei; assay: Antimalarial activity against blood schizont stage of Plasmodium berghei infected in mouse assessed as mean survival time at 640 mg/kg (reference value: 6.2 +/- 0.5 days); assay type: functional
[16] = test system: Plasmodium berghei; assay: Antimalarial activity against blood schizont stage of Plasmodium berghei infected in mouse assessed as mean survival time at 320 mg/kg (reference value: 6.2 +/- 0.5 days); assay type: functional
[17] = test system: Plasmodium berghei yoelii; assay: Antimalarial activity against sporozoite stage of Plasmodium berghei yoelii infected in mouse assessed as survival at 10 mg/kg, po after 30 days; assay type: functional, organism-based; design: dose 10 mg/kg; outline: as §1
[18] = test system: Plasmodium berghei yoelii; assay: Antimalarial activity against sporozoite stage of Plasmodium berghei yoelii infected in mouse assessed as survival at 160 mg/kg, sc after 30 days; assay type: functional, organism-based; design: dose 160 mg/kg; outline: as §1
[19] = test system: Plasmodium berghei yoelii; assay: Antimalarial activity against sporozoite stage of Plasmodium berghei yoelii infected in mouse assessed as survival at 10 mg/kg, sc after 30 days; assay type: functional, organism-based; design: dose 10 mg/kg; outline: as §1
[20] = test system: Plasmodium berghei yoelii; assay: Antimalarial activity against sporozoite stage of Plasmodium berghei yoelii infected in mouse assessed as survival at 2.5 mg/kg, sc after 30 days; assay type: functional, organism-based; design: dose 2.5 mg/kg; outline: as §1

Structure (SMILES) | Time [6] | Time [7] | Activity [8] | Activity [10] | Activity [11] | other results
COc1cc(NC(C)CCCN)c2ncccc2c1 (stereo unspecified) [PRIMAQUINE] |  |  |  |  |  | Activity [1]: Toxic; MSD [2]: 5 days; MSD [3]: 4 days; MSD [4]: 9.4 days; Activity [5]: Toxic
C/C=C\c1ccnc2c(NC(C)CCCN)cc(OC)cc12.O=C(O)/C=C/C(=O)O (mixture of isomers) | 6 days | 6 days | inactive | inactive | inactive | Activity [9]: inactive; Activity [12]: inactive; Activity [13]: inactive
COc1cc(NC(C)CCCN)c2nccc(CCC3CCCCC3)c2c1.O=C(O)/C=C/C(=O)O (stereo unspecified) |  |  |  | inactive |  | MSD [2]: 0.3 days; MSD [14]: 0.3 days; MSD [15]: 0.5 days
COc1cc(NC(C)CCCN)c2nccc(CCCC3CCCCC3)c2c1.O=C(O)/C=C/C(=O)O (stereo unspecified) | 8 days | 6 days | inactive | inactive | inactive | MSD [3]: 0.3 days; MSD [4]: 0.4 days; MSD [16]: 0.9 days
CCC(C)Cc1ccnc2c(NC(C)CCCN)cc(OC)cc12.O=C(O)/C=C/C(=O)O (stereo unspecified) | 9 days | 7 days | inactive | inactive | inactive | 
COc1cc(NC(C)CCCN)c2nccc(CC3CCCCC3)c2c1.O=C(O)/C=C/C(=O)O (stereo unspecified) | 7 days | 6 days | inactive | inactive | inactive | 
CCCc1ccnc2c(NC(C)CCCN)cc(OC)cc12.O=C(O)/C=C/C(=O)O (stereo unspecified) | 23 days | 7 days | inactive | inactive | inactive | 
COc1cc(NC(C)CCCN)c2nccc(C=C(C)C)c2c1 (stereo unspecified) |  |  |  | inactive |  | 
COc1cc(NC(C)CCCN)c2nccc(/C=C/C3CCCCC3)c2c1 (stereo unspecified) |  |  |  | inactive |  | Activity [17]: inactive; Activity [18]: inactive; Activity [19]: inactive
CCCCc1ccnc2c(NC(C)CCCN)cc(OC)cc12.O=C(O)/C=C/C(=O)O (stereo unspecified) | 22 days | 5 days | inactive | inactive | inactive | Activity [13]: inactive; Activity [19]: inactive
CC/C=C/c1ccnc2c(NC(C)CCCN)cc(OC)cc12.O=C(O)/C=C/C(=O)O (stereo unspecified) | 10 days | 6 days | inactive | inactive | inactive | MSD [2]: 5.1 days; MSD [3]: 3.1 days; Activity [13]: inactive; Activity [20]: inactive; MSD [4]: 6.5 days; MSD [14]: 7.5 days; MSD [16]: 9.5 days; MSD [15]: 10.3 days
C/C=C/c1ccnc2c(NC(C)CCCN)cc(OC)cc12.O=C(O)/C=C/C(=O)O (stereo unspecified) | 18 days | 8 days | inactive | inactive | inactive | Activity [19]: inactive
Br.COc1cc(NC(C)CCCN)c2nccc(/C=C/CC3CCCCC3)c2c1 (stereo unspecified) |  |  |  | inactive |  | MSD [3]: 0.4 days; MSD [4]: 0.9 days; MSD [16]: -0.4 days
CC/C(C)=C\c1ccnc2c(NC(C)CCCN)cc(OC)cc12 (stereo unspecified) |  |  |  | inactive |  | 
